Compound activity deposited in PubChem by several laboratories.
D1 allo mod: allosteric modulators of human D1 dopamine receptor. HEK293 D1, CRE-luciferase, dopamine EC30 potentiation; actives deviate in either direction. AID 641. 58,000 compounds, 5.9% hits. B-score at 10 µM;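 active = luminescence count or its row- and column-corrected plate score outside the 99.7% band of the plate's sample wells, on either side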
Target sequence (P21728 whole entry, looked up): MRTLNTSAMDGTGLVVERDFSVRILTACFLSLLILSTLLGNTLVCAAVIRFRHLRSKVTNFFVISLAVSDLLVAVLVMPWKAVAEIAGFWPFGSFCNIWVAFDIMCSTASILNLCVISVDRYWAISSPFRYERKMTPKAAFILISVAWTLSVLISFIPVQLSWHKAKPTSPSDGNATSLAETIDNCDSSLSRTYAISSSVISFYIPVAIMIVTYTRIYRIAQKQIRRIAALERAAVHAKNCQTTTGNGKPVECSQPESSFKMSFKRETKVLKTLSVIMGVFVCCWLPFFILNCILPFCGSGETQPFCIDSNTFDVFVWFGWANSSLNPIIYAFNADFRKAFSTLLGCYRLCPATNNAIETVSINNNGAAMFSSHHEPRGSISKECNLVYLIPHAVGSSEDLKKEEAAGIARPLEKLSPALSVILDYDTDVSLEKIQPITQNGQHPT
S1P3 ag: agonists of human S1P3 receptor | 60,000 compounds, 0.1% hits | activation, % at 4.5 µM | Q99500 | S1P3 NFAT-BLA reporter cells, agonism, FRET ratio; relative to 1 µM S1P, basal subtracted | AID 373;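 active = activation above the screen-wide mean plus 3 SD, cut at about 4.5% in these data, passing the limit was not always enough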
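Assay system: CHO cells stably expressing human S1P3, Gα16 and NFAT-β-lactamase reporter. Timing: overnight plating, 4 h compound 37 °C, 2 h substrate RT. Signal: β-lactamase FRET emission ratio 460/535 nm. Measure: percent activation versus median 1 µM S1P response, basal-subtracted, per plate. Repeats: primary screen single test, confirmation screen in triplicate.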
M1 antag: M1 muscarinic receptor (rat) antagonism. CHO-M1 cells, Fluo-4 calcium, ACh EC80 antagonist mode; hits give low values. B-score at 10 µM. 64,000 compounds, 3.4% hits. P08482;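 active = calcium fluorescence response, raw or row-and-column corrected B-score, differing from the plate sample mean either way at a set confidence level, mostly lower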
M1 agonist: activates the M1 muscarinic receptor; CHO-M1 cells, Fluo-4 calcium fluorescence, agonist mode; hits give high values; B-score at 10 µM; 64,000 compounds, 3% hits; AID 626;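 active = fluorescence rise, raw or as B-score row- and column-corrected plate score, outside the 99.7% band of its plate's samples, either direction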
S1P1 ag pot: activates or potentiates agonism at human S1P1 receptor | S1P1 CRE-bla cells, forskolin, beta-lactamase FRET, potentiator mode; S1P1 agonist co-added at EC20, 2 nM; 100% = saturating reference agonist, 0% = basal | activation, % at 9.5 µM | 56,000 compounds, 0.57% hits;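 active = activation above a cutoff set at the mean activation of all tested compounds plus 3 SD, cut at about 54% in these data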;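 note: forskolin at 4 µM as EC80 and the EC20 agonist is SEW2871; 100% = SEW2871 at its EC100 plus forskolin at EC80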
An asterisk follows results filed as active. Most compounds without a hit are left out; they make up all but 11% or so of the library.

How did CCOC(=O)C1C2C=CC3(CN(c4ccccc4CC)C(=O)C13)O2 (stereo not given) do in these assays?
D1 allo mod: 0.069; S1P3 ag: -1; M1 antag: 0.31; M1 agonist: 0.82; S1P1 ag pot: 16

How did Cn1c(-c2ccc(F)cc2)cnc1NCc1ccccc1 do in these assays?
D1 allo mod: -3.4*; S1P3 ag: -1; M1 antag: -0.79; M1 agonist: 0.16; S1P1 ag pot: -10

How did COc1ccc(OC)c(NC2=NC3(CCCCC3)N=C(N)N2)c1 do in these assays?
D1 allo mod: -5.2*; S1P3 ag: -1; M1 antag: -0.49; M1 agonist: 0.035; S1P1 ag pot: 23

How did Cc1ccc(-n2nc3ccc(N)cc3n2)cc1 do in these assays?
D1 allo mod: -4.4*; S1P3 ag: 0; M1 antag: -0.67; M1 agonist: -0.13; S1P1 ag pot: 9

How did Cn1nc(C(C)(C)C)cc1C(=O)NCc1ccc(N2CCCC2=O)cc1 do in these assays?
S1P3 ag: -1; M1 antag: -1.5; M1 agonist: 1.3; S1P1 ag pot: 56*

How did CN1CCN(CCCNC(=O)C2CCN(c3nnc(-n4cccc4)s3)CC2)CC1 do in these assays?
S1P3 ag: 0; M1 antag: -0.9; M1 agonist: 0.0027; S1P1 ag pot: -2

How did O=C(NCC1CCCO1)C1CCN(S(=O)(=O)c2cccc3cccnc23)CC1 (stereo not given) do in these assays?
D1 allo mod: -0.68; S1P3 ag: -1; M1 antag: -0.67; M1 agonist: 0.052; S1P1 ag pot: 11

What do the screens show for `CCOC(=O)c1[nH]c(C)c(/C(O)=C2\C(=O)C(=O)N(CCN(C)C)C2c2ccco2)c1C` (stereo not given)?
D1 allo mod: 0.35; S1P3 ag: 0; M1 antag: -2.3*; M1 agonist: -0.46; S1P1 ag pot: -11

Results for O=S(=O)(NCCSc1nnc(-c2ccco2)n1-c1ccccc1)c1ccccc1 ?
D1 allo mod: 11*; S1P3 ag: -1; M1 antag: 0.74; M1 agonist: 1.2

How did COc1cc(C2NC(=O)NC(C)=C2C(=O)OC2CCCCC2)cc(Br)c1O (stereo not given) do in these assays?
D1 allo mod: -4*; S1P3 ag: -1; M1 antag: 0.42; M1 agonist: -0.96; S1P1 ag pot: -22

Results for COCCN1CN=C(Nc2nc3ccccc3s2)NC1 ?
D1 allo mod: -0.14; S1P3 ag: -1; M1 antag: 0.11; M1 agonist: 0.23; S1P1 ag pot: 12

Results for CC(C)Cn1c2nc3ccccc3nc2c2c(=O)n(CCN3CCOCC3)cnc21 ?
D1 allo mod: 4.8*; S1P3 ag: 0; M1 antag: -0.048; M1 agonist: -1.1; S1P1 ag pot: 0

Results for CC(C)(C)OC(=O)N1Cc2ccccc2C[C@H]1C(=O)O ?
S1P3 ag: 0; M1 antag: -0.26; M1 agonist: -0.16; S1P1 ag pot: -15

What do the screens show for `COc1ccc(S(=O)(=O)Cc2ccc(C(=O)N3CCN(C(=O)c4ccco4)CC3)o2)cc1`?
D1 allo mod: -0.0056; S1P3 ag: 0; M1 antag: 0.033; M1 agonist: -0.24; S1P1 ag pot: -4

How did Cc1csc(SCC(=O)c2cc(C)n(Cc3cccs3)c2C)n1 do in these assays?
D1 allo mod: -5.2*; S1P3 ag: 0; M1 antag: -1.3; M1 agonist: 0.48; S1P1 ag pot: 86*

How did CC(C)(C)NC(=O)CN(C(=O)CS(=O)CC(=O)Nc1ccc(F)cc1)c1ccccc1 (stereo not given) do in these assays?
D1 allo mod: 0.93; M1 antag: -0.13; M1 agonist: 0.89

How did COc1ccc(C(=O)N2CCCCC2)cc1S(=O)(=O)Nc1ccccc1 do in these assays?
S1P3 ag: 0; M1 antag: -0.0059; M1 agonist: 0.66; S1P1 ag pot: -19

How did O=C(/C=C/Nc1ccccc1Br)c1ccccn1 do in these assays?
D1 allo mod: -8.1*; M1 antag: 0.054; M1 agonist: -0.0025

Results for CCOC(=O)C1CCN(c2c(NC3CCCCCCC3)c(=O)c2=O)CC1 ?
D1 allo mod: -1.3; S1P3 ag: -1; M1 antag: -0.6; M1 agonist: -0.062; S1P1 ag pot: -1

Results for CCOC(=O)c1sc2nc(-c3ccco3)c3c(c2c1N)CC(C)(C)OC3 ?
D1 allo mod: 4*; S1P3 ag: -2; M1 antag: 0.08; M1 agonist: -1.4; S1P1 ag pot: 2

How did Cc1cc(-n2c(C)cc(C(=O)CSc3nnc4sc5ccccc5n34)c2C)no1 do in these assays?
D1 allo mod: 0.81; S1P3 ag: 1; M1 antag: -0.53; M1 agonist: 0.015; S1P1 ag pot: -10

How did Cc1nc(Nc2ncc3c(n2)CCCC3=O)nc2ccccc12 do in these assays?
S1P3 ag: 0; M1 antag: 0.66; M1 agonist: 0.92; S1P1 ag pot: -9

How did CCOC(=O)CSc1nc2sc(C)c(C)c2c(=O)[nH]1 do in these assays?
S1P3 ag: -1; M1 antag: -0.56; M1 agonist: 0.00073

How did c1ccc(-c2ccc(-c3nc(-c4ccccn4)no3)cc2)cc1 do in these assays?
D1 allo mod: -9.6*; M1 antag: 1.1; M1 agonist: 0.89

Results for CC1CCCCN1CCNC(=O)c1ccc2c(=O)n(CCc3ccccc3)c(=O)[nH]c2c1 (stereo not given) ?
D1 allo mod: -3.7*; M1 antag: -0.85; M1 agonist: -1.4

How did O=C(Nc1ccc(-c2nc3cccnc3s2)cc1)c1ccco1 do in these assays?
D1 allo mod: -5*; S1P3 ag: -1; M1 antag: -0.79; M1 agonist: 0.23; S1P1 ag pot: 36

What do the screens show for `Nc1nc(-c2ccc(Cl)cc2Cl)cn1N`?
D1 allo mod: -0.75; S1P3 ag: -1; M1 antag: 0.19; M1 agonist: -0.32; S1P1 ag pot: 1

Results for CCOc1ccc2[nH]c(=O)c(CN(Cc3nnnn3Cc3ccco3)C3CCCCC3)cc2c1 ?
S1P3 ag: -1; M1 antag: -1.5; M1 agonist: 3.6*; S1P1 ag pot: -23

What do the screens show for `O=S(=O)(NCC(c1cccnc1)N1CCN(c2ccccc2)CC1)c1cc(F)ccc1F` (stereo not given)?
D1 allo mod: -0.54; M1 antag: -0.61; M1 agonist: -0.1

Results for O=C1OCC(c2ccccc2)=C1c1ccc(S(=O)(=O)N2CCOCC2)s1 ?
D1 allo mod: 1.1; S1P3 ag: 0; M1 antag: 0.12; M1 agonist: -1.4; S1P1 ag pot: 10

How did COc1ccc(OC)c(NC(=O)C2C3C=CC(C3)C2C(=O)NCc2ccccn2)c1 (stereo not given) do in these assays?
D1 allo mod: 0.53; S1P3 ag: -1; M1 antag: 0.13; M1 agonist: -1.1; S1P1 ag pot: 3

What do the screens show for `COc1ccc(C2N=C(c3ccccc3)C(C)(C)N2O)cc1OC` (stereo not given)?
D1 allo mod: -0.1; S1P3 ag: 0; M1 antag: 0.22; M1 agonist: -0.95; S1P1 ag pot: -15
